Screens (PubChem)
In the library only some 3% were active in any assay of this set; here they are far more common.
5HT1E ag: agonists of human 5-HT1E serotonin receptor; AID 574; 65,000 compounds, 0.69% hits; activation, % at 6 µM; P28566; CHO 5-HT1E Ga15 NFAT-bla reporter, FRET; 0% DMSO wells, 100% control agonist wells;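 active means activation above a set limit, the screen-wide mean activation plus 3 SD, cut at about 8.5% in these data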
S1P1 ag pot: agonists and agonism potentiators of human S1P1 receptor. P21453. S1P1 CRE-bla cells, forskolin, beta-lactamase FRET, potentiator mode; S1P1 agonist co-added at EC20, 2 nM; 100% = saturating reference agonist, 0% = basal. activation, % at 9.5 µM. 56,000 compounds, 0.57% hits. AID 449;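 active means activation above a cutoff set at the mean activation of all tested compounds plus 3 SD, cut at about 54% in these data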;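 further: forskolin at 4 µM as EC80 and the EC20 agonist is SEW2871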
HTR1E antagonist: antagonists of human 5-HT1E serotonin receptor; AID 571; inhibition, % at 6 µM; CHO 5-HT1E Ga15 NFAT-bla reporter, FRET, antagonist; P28566; 65,000 compounds, 0.99% hits;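 active means inhibition above a set limit, the mean inhibition across every tested compound plus 3 SD, cut at about 29% in these data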;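 further: signal is the 460 over 535 nm emission ratio of beta-lactamase substrate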
HTR1A agonist: activates the human 5-HT1a serotonin receptor; P08908; CHO 5-HT1a Ga15 NFAT-bla reporter, FRET ratio; 0% basal, 100% maximal reference agonist; activation, % at 10 µM; 65,000 compounds, 0.56% hits; AID 567;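 active means activation above the screen-wide mean activation plus 3 SD, cut at about 19% in these data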
Target sequence (P08908 whole entry, looked up): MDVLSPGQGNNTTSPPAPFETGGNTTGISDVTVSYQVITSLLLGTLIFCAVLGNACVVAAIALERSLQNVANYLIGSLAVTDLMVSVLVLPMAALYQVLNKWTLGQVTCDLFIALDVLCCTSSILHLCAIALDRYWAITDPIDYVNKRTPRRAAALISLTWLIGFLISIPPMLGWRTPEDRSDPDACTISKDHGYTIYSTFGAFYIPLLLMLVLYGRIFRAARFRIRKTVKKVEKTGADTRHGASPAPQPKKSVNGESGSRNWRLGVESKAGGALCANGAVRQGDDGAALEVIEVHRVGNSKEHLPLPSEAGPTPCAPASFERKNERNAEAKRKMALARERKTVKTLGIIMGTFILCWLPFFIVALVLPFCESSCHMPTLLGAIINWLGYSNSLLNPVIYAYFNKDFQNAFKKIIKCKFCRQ
S1P3 ag: agonists of human S1P3 receptor. AID 373. activation, % at 4.5 µM. Q99500. S1P3 NFAT-BLA reporter cells, agonism, FRET ratio; relative to 1 µM S1P, basal subtracted. 60,000 compounds, 0.1% hits;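 active means activation above the screen-wide mean plus 3 SD, cut at about 4.5% in these data, passing the limit was not always enough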
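Assay system: CHO cells stably expressing human S1P3, Gα16 and NFAT-β-lactamase reporter. Timing: overnight plating, 4 h compound 37 °C, 2 h substrate RT. Signal: β-lactamase FRET emission ratio 460/535 nm. Measure: percent activation versus median 1 µM S1P response, basal-subtracted, per plate. Repeats: primary screen single test, confirmation screen in triplicate.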
5-HT1A blocker: antagonists of human 5-HT1a serotonin receptor | P08908 | CHO 5-HT1a Ga15 NFAT-bla reporter, antagonist mode | inhibition, % at 10 µM | 62,000 compounds, 0.68% hits | AID 612;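 active means inhibition above the mean of all tested compounds plus 3 SD, cut at about 43% in these data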;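 further: receptor stimulated by 5-CT agonist at 100 nM near EC80; beta-lactamase reporter measured by ratiometric fluorescence of a cleavable substrate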
Hits are given with their value; – = inactive; · = not tested or not shown.

SMILES	5HT1E ag	S1P1 ag pot	HTR1E antagonist	HTR1A agonist	S1P3 ag	5-HT1A blocker
Cc1ccnc(NC(=O)CCc2c(C)nc3ncnn3c2C)c1	–	–	–	–	–	–
CC(Sc1nc2ccccc2s1)C(=O)N1CCOCC1 (configuration not stated)	–	·	–	–	·	–
CCOC(=O)c1[nH]c2ccccc2c1NC(=O)CC	–	–	–	–	–	–
c1ccc(CCn2nnnc2C(c2cccnc2)N2CCN(c3nc4ccccc4s3)CC2)cc1 (configuration not stated)	–	–	–	–	–	–
CCNc1c2c3c(cccc3n(C)c1=O)C(=O)c1ccccc1-2	32	–	–	–	–	–
COC(=O)c1sccc1NC(=O)c1cc2c(s1)CCCC2	–	–	–	30.0	–	–
O=C(NCCN1CCOCC1)c1cc2sccc2n1Cc1ccc(Cl)cc1	–	–	–	–	–	–
Cn1nnc2cc(C(=O)N3CCCCCC3)ccc21	–	·	–	–	·	–
CCCSc1nc(N)cc(=O)[nH]1	–	–	–	–	–	–
COC(=O)C(C)Sc1nc2c(c(=O)n1-c1ccccc1)SCC2 (configuration not stated)	–	·	–	36	·	–
c1ccc(Nc2nc(-c3cccs3)cs2)nc1	–	–	–	–	–	–
CSc1nc2ccc(NC(=O)C3CC(=O)N(Cc4ccco4)C3)cc2s1 (configuration not stated)	–	·	–	–	·	–
COCCn1c(SCc2ccc(C(=O)OC)o2)nc2ccccc2c1=O	–	–	–	–	–	–
CN=C(NC#N)SCC(=O)c1ccc(Cl)cc1Cl	–	82	–	–	–	–
Cc1cccc(C)c1-n1nnnc1S(=O)(=O)Cc1ccccc1Cl	–	·	–	–	–	–
CCc1nc(Nc2ccc(N3CCN(C(C)=O)CC3)cc2)c2oc3ccccc3c2n1	–	–	33.8	–	–	–
S=P(c1ccc(N2CCOCC2)cc1N1CCOCC1)(N1CCOCC1)N1CCOCC1	–	–	–	–	–	–
O=C(Nc1ccc(S(=O)(=O)C(F)F)cc1)c1cccc(S(=O)(=O)N2CCOCC2)c1	–	·	–	20.4	–	–
CCOc1cc(C)c(Cl)cc1S(=O)(=O)NCC1CCCO1 (configuration not stated)	–	–	31	–	–	–
Cc1cc(=O)oc2cc(OCC(O)CN3CCN(c4ccccc4)CC3)ccc12 (configuration not stated)	–	–	–	–	–	46
Cc1nn(Cc2ccc(Cl)c(Cl)c2)c(C)c1NC(=O)c1cc(CC(C)C)on1	–	76	–	–	–	–
NC(=O)CSc1nnc(C2CC2)n1Cc1ccccc1	–	–	–	–	–	–
O=C1CN(C(=O)OCc2ccccc2)c2ccccc2N1	–	·	48	–	·	–
CC1CCN(S(=O)(=O)c2ccc(S(=O)(=O)NCC3COCCO3)cc2)CC1 (configuration not stated)	26	–	–	–	–	–
COc1ccc(N2CCN(CCNC(=O)CCCn3c(=O)[nH]c4cc(Cl)ccc4c3=O)CC2)cc1	–	·	–	–	·	–
SMILES	5HT1E ag	S1P1 ag pot	HTR1E antagonist	HTR1A agonist	S1P3 ag	5-HT1A blocker
N#CC1(c2nc3ccccc3[nH]2)CC1c1ccc2c(c1)OCO2 (configuration not stated)	–	–	–	–	–	–
CCN(CC)c1ccc2cc(C(=O)Nc3ccccn3)c(=O)oc2c1	–	–	–	57	–	·
O=C(CCCN1Cc2ccccc2C1)c1ccc(F)cc1	–	–	–	22	–	–
COc1ccc(-n2c(SCC(=O)N3CCCC3)nc3c([nH]c4ccccc43)c2=O)cc1	–	–	–	–	–	–
COc1cc(C)c(Cl)cc1S(=O)(=O)NCC1CCCO1 (configuration not stated)	–	–	–	–	–	–
Cc1cccc(Nc2nc(-c3ccccn3)cs2)n1	–	–	35.8	–	–	44.8
CCCCc1ccc(Nc2nc(CCC)cc(=O)[nH]2)cc1	–	–	–	–	–	44.8
N#Cc1nc(COc2ccccc2)oc1N1CCC(Cc2ccccc2)CC1	–	–	–	–	–	48.7
COc1cc(Cn2c(N)c(C#N)c3nc4ccccc4nc32)cc(OC)c1	–	–	–	21	–	–
CC(=O)Nc1nc2ccc(-c3nc4ccccc4o3)cc2s1	–	–	–	–	–	–
COC(=O)c1sccc1NC(=O)c1ccc(Br)o1	–	–	–	–	–	–
C=CCc1ccccc1OCC(O)CN1CCN(c2ccccc2OC)CC1 (configuration not stated)	–	·	–	–	·	91.3
O=C(O)CCN1C(=O)NC2(CCCC2)C1=O	–	–	–	–	–	–
CCN(CC)c1ccc2cc(NC(=O)CCC(=O)O)c(=O)oc2c1	–	58	55	–	–	–
Nc1nnnn1/N=C/C=C/c1ccccc1	–	–	–	–	–	–
COC(=O)c1sc2ccccc2c1N	–	–	–	–	–	–
CCCN(CCC)S(=O)(=O)c1cc(Br)cc2c1N(C(=O)CC)CC2	–	·	–	–	·	–
CCNc1nc(C)c2cc(Br)c(=O)n(CC)c2n1	–	–	58	–	–	–
COC(=O)c1ccccc1NC(=O)Cn1c(-c2nonc2N)nc2ccccc21	–	–	81	–	–	74
O=C(Nc1ccc(Oc2ccc(NC(=O)c3ccco3)c(NC(=O)c3ccco3)c2)cc1)c1ccco1	–	–	–	–	–	58.8
CCOc1ccc2[nH]c(=O)c(CN(CCOC)C(=O)N3CCOCC3)cc2c1	–	–	–	–	–	–
Cn1c(=O)[nH]c(=O)c2c1nc(Br)n2CCCSc1nc2ccccc2o1	–	–	34	–	–	–
O=C(Nc1cccc(S(=O)(=O)C(F)F)c1)c1ccc(S(=O)(=O)N2CCOCC2)cc1	–	–	–	–	–	–
Cc1nc2sc(C(c3cccc(F)c3)N3CCCC(C)C3)c(O)n2n1 (configuration not stated)	–	–	–	–	–	–
CC(=O)c1cccc(NC(=O)c2nccnc2C(=O)O)c1	–	–	–	109.1	–	–
COc1cc2c(cc1OC)CN(C(=O)COc1ccc(C)c(C)c1)CC2	–	–	–	–	–	–
CSc1ccccc1NC(=O)c1c(C)noc1C	–	–	–	–	–	–
CCOC(=O)c1c(C)nc(-c2ccccc2)nc1NC(=O)CC	68	–	–	–	–	–
